Records with an inconclusive call do not appear.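 How the source made its calls, unless noted: active means inhibition over a set limit, the all-compound mean plus 3 SD, in both replicate runs; inconclusive means over that limit in just one replicate run; inactive means at or under that limit in both runs.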
Key:
[1] = S. cerevisiae growth inhibition in permissive medium (OD615), pilot counter-assay for S. cerevisiae lifespan shortening project, permissive growth control (AID 705;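 active means growth inhibition above 25% in both replicates, a cutoff set 3 SD above the mean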); details: OD615, 24 h, at 10 µM, stronger effect = higher value
Outline: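 System: Engineered DeaD yeast | Buffer or medium: SC raffinose/galactose permissive medium | Doses: 10 µM single dose, 0.25% DMSO | Times: 24 h exposure, 30 °C | Measured by: OD615 turbidity read | Read-out: Yeast growth inhibition indicated by reduced 24 h OD615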

[2] = S. cerevisiae growth inhibition in restrictive medium, OD615, pilot screen, restrictive growth control, yeast lifespan reduction project (AID 706;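 active means growth inhibition above a set limit, 3 SD over mean compound inhibition, in both replicates, cut at about 43% in these data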;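 further: modified DeaD lifespan yeast strain shifted to restrictive glucose medium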); details: OD615, 48 h, at 10 µM, stronger effect = higher value
Outline: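 Assay system: engineered S. cerevisiae DeaD strain; Buffer or medium: CSMM-D glucose medium; Dosing: 10 µM compound, 0.25% DMSO; Times: cell pre-growth 4 h, compound exposure 48 h, 30 °C; Detection: absorbance (optical density) measured at 615 nm.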

[3] = doxorubicin toxicity protection in MRP-1 cells – H69AR cells, CellTiter-Glo, duplicate, MRP-1 activator project, pilot screen (AID 807;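 active means viability increase at or above a cutoff of the median across tested compounds plus 3 SD, cut at about 8.5% in these data, passing the limit was not always enough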;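 further: compound pretreatment 18-22 h then 72 h combined with doxorubicin; 0% = doxorubicin alone and 100% = vehicle without doxorubicin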); details: H69AR viability with doxorubicin, CellTiter-Glo luminescence; at 10 µM; stronger effect = higher value
[4] = viability of HCT116 without oncogenic beta-catenin – human colon tumor cells, pilot screen (AID 823;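 active means cell viability at or below a set limit in both duplicate runs, the limit being the all-compound median minus 4 SD, cut at about 23% in these data, passing the limit was not always enough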;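 further: 0% = wells killed by 20 µM Hyamine and 100% = untreated DMSO cell wells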); details: HCT116 beta-catenin knockout viability, CellTiter-Glo, 60 h; at 10 µM; stronger effect = lower value
[5] = viability of PTEN-null HCT116 cells – cell-based, HCT116 clonal line, CellTiter-Glo, pilot screen (AID 824;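 active means viability at or below 27.92% in each of two runs, the all-compound median minus 4 SD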;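 further: 0% = 20 µM Hyamine control and 100% = vehicle cell control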); details: HCT116 PTEN-deleted viability, 60 h, at 10 µM, stronger effect = lower value
[6] = RAM pathway blockade in budding yeast – dse1pr::URA3 reporter, 5-FOA selection, pilot screen (AID 869);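 further: 0% = DMSO wells with no growth and 100% = 10 µM 1-NA-PP1 with full growth; RAM network block rescues cells from 5-FOA so hits raise OD615 growth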; details: S. cerevisiae dse1pr::URA3 5-FOA growth, OD615, 2 d; at 10 µM; stronger effect = higher value; strain carries analog-sensitive mutant Cbk1 kinase
[7] = RAM signaling pathway blockade in yeast – S. cerevisiae, Pdr1DBD-CYC8 efflux-inhibited sensitized strain, primary screen (AID 1298;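 active means RAM network inhibition above 8.4% in each of two replicates, 3 SD over the compound average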;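 further: 0% = DMSO untreated cells without growth and 100% = 10 µM 1-NA-PP1 full growth; higher means more yeast growth rescued from 5-FOA killing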); details: S. cerevisiae cbk1-as DSE1-URA3 strain, 5-FOA growth OD615, 2 d; at 50 µM; stronger effect = higher value

Cn1c(NC(=O)C(C)(C)Oc2ccc(Cl)cc2)cc(=O)n(C)c1=O
inactive: growth inhibition [1] -1.72% | growth inhibition [2] -8.67% | viability increase [3] -0.77% | viability [4] 94.7% | viability [5] 91.3% | inhibition [6] 2.34% | RAM network inhibition [7] -2.22%

O=C(COC(=O)c1ccccc1Oc1ccccc1)NCc1ccco1
inactive: growth inhibition [1] -7.67% | growth inhibition [2] -3.48% | viability increase [3] -6.02% | viability [4] 61.6% | viability [5] 67.1% | inhibition [6] 2.41% | RAM network inhibition [7] 2.24%

COc1ccc(CN2CCCC2C(=O)Nc2ccc(OC)c(OC)c2)cc1OC (stereo unspecified)
inactive: growth inhibition [1] -5.96% | growth inhibition [2] -5.92% | viability increase [3] -2.8% | viability [4] 102% | viability [5] 97.3% | inhibition [6] 0.71% | RAM network inhibition [7] 0.26%

CCc1ccc(NS(=O)(=O)c2cc(OC)ccc2OC)cc1
inactive: growth inhibition [1] -3.06% | growth inhibition [2] -9.52% | viability increase [3] -3.77% | viability [4] 66.6% | viability [5] 58.3% | inhibition [6] 0.68% | RAM network inhibition [7] 1.9%

COc1ccc(Cn2nnc3c(=O)[nH]c(C(=O)NCCc4ccc(F)cc4)nc32)cc1OC
inactive: growth inhibition [1] -3.32% | growth inhibition [2] -2.82% | viability increase [3] -0.55% | viability [4] 114% | viability [5] 100% | inhibition [6] 2.69% | RAM network inhibition [7] 0.97%

CCOc1cccc(-c2nc(C(N)=O)c3[nH]c(=O)n(-c4cccc(Cl)c4)c3n2)c1O
inactive: growth inhibition [1] -2.52% | growth inhibition [2] -7.1% | viability increase [3] -2.06% | viability [4] 101% | viability [5] 93.1% | inhibition [6] 0.85% | RAM network inhibition [7] 2.67%

CCN1CCN(c2cc(C)c3cc(NC(=O)Cc4ccc(OC)c(OC)c4)ccc3n2)CC1
inactive: growth inhibition [1] -15.9% | growth inhibition [2] -16.5% | viability increase [3] -5.64% | viability [4] 75.5% | viability [5] 77.2% | inhibition [6] 3.25% | RAM network inhibition [7] -0.95%

O=C(c1ccccc1)N1CCn2c(nc3ccccc32)C1
inactive: growth inhibition [1] 3.33% | growth inhibition [2] 2.58% | viability increase [3] -0.73% | viability [4] 98.2% | viability [5] 98.2% | inhibition [6] 0.5% | RAM network inhibition [7] 6.85%

O=C1c2ccccc2C(Nc2ccc(S(=O)(=O)N3CCCCC3)cc2)N1c1ccccn1 (stereo unspecified)
inactive: growth inhibition [1] -3.39% | growth inhibition [2] -7.4% | viability increase [3] -4.22% | viability [4] 67.8% | viability [5] 65.4% | inhibition [6] 2.17% | RAM network inhibition [7] 3.68%

CS(=O)(=O)n1nc(C(=O)N2CCOCC2)nc1N
inactive: growth inhibition [1] -10% | growth inhibition [2] -18.6% | viability increase [3] 0.47% | viability [4] 103% | viability [5] 98.4% | inhibition [6] 2.68% | RAM network inhibition [7] 5.4%

COc1ccc(N2CCN(Cc3nc4c(c(=O)[nH]c(=O)n4C)n3Cc3cccc(Cl)c3)CC2)cc1
inactive: growth inhibition [1] -9.21% | growth inhibition [2] -12.3% | viability increase [3] -3.93% | viability [4] 91.6% | viability [5] 77% | inhibition [6] 1.39% | RAM network inhibition [7] 1.83%

COc1ccccc1CNS(=O)(=O)c1ccc2c(c1)oc(=O)n2C
inactive: growth inhibition [1] -4.47% | growth inhibition [2] -0.685% | viability increase [3] -0.99% | viability [4] 101% | viability [5] 86.7% | inhibition [6] 0.795% | RAM network inhibition [7] 0.32%

Cn1c(=O)c2c(nc(SCCN3CCOCC3)n2Cc2ccc(Cl)cc2)n(C)c1=O
inactive: growth inhibition [1] -5.34% | growth inhibition [2] 16.6% | viability increase [3] -3.32% | viability [4] 87.8% | viability [5] 84.1% | inhibition [6] 2.31% | RAM network inhibition [7] -0.47%

CC(=O)N1CCC2(CC1)C(C#N)=C(N)Oc1n[nH]c(C)c12
inactive: growth inhibition [1] -6.98% | growth inhibition [2] 14.8% | viability increase [3] 0.18% | viability [4] 97.9% | viability [5] 98.2% | inhibition [6] 1.04% | RAM network inhibition [7] 6.55%

CC1c2[nH]c3ccccc3c2CCN1S(C)(=O)=O (stereo unspecified)
inactive: growth inhibition [1] 2.66% | growth inhibition [2] 14.2% | viability increase [3] -0.49% | viability [4] 98.4% | viability [5] 90.8% | inhibition [6] 0.31% | RAM network inhibition [7] 0.57%

COc1ccc(NC(=O)C2=C(C)NC(=O)NC2c2cccc(OC)c2OC)c(OC)c1 (stereo unspecified)
inactive: growth inhibition [1] -15.4% | growth inhibition [2] -22.3% | viability increase [3] 0.09% | viability [4] 103% | viability [5] 103% | inhibition [6] 0.405% | RAM network inhibition [7] -1.04%

COc1ccccc1C1NC(=O)NC(C)=C1C(=O)OC1CCCCC1 (stereo unspecified)
inactive: growth inhibition [1] -4.16% | growth inhibition [2] -6.71% | viability increase [3] 0.87% | viability [4] 97.5% | viability [5] 92.3% | inhibition [6] 2.65% | RAM network inhibition [7] 2.9%

CCOC(=O)c1csc(NC(=O)c2ccccc2)n1
inactive: growth inhibition [1] -6.33% | growth inhibition [2] 0.485% | viability increase [3] 4.7% | viability [4] 101% | viability [5] 99.7% | inhibition [6] 0.115% | RAM network inhibition [7] -2.57%

CC(C)N1CCc2c(sc(NC(=O)c3ccc(S(=O)(=O)N4CCOCC4)cc3)c2C#N)C1
inactive: growth inhibition [1] -4.83% | growth inhibition [2] -3.24% | viability increase [3] -2.2% | viability [4] 85.3% | viability [5] 86.3% | inhibition [6] 0.75% | RAM network inhibition [7] 1.3%

Cc1cccc(CN2CCN(CC(=O)NCc3ccc(F)cc3)C2=O)c1
inactive: growth inhibition [1] -2.2% | growth inhibition [2] -1.6% | viability increase [3] 0.82% | viability [4] 104% | viability [5] 104% | inhibition [6] 0.03% | RAM network inhibition [7] 3.27%

O=C(Cn1cc2c(n1)CCCC2)N1CCOCC1
inactive: growth inhibition [1] -13.2% | growth inhibition [2] -4.99% | viability increase [3] -0.03% | viability [4] 99.4% | viability [5] 108% | inhibition [6] 0.095% | RAM network inhibition [7] 6.94%

O=C(CCCOc1ccccc1)Nc1ccc2c(c1)OCCO2
inactive: growth inhibition [1] 1.88% | growth inhibition [2] 7.45% | viability increase [3] -4.17% | viability [4] 102% | viability [5] 102% | inhibition [6] 1.16% | RAM network inhibition [7] 3.58%

COc1ccc(-n2c(Cn3c(=O)sc4ccccc43)nnc2SCC(N)=O)cc1
inactive: growth inhibition [1] -10.9% | growth inhibition [2] -0.695% | viability increase [3] 0.09% | viability [4] 101% | viability [5] 101% | inhibition [6] 1.29% | RAM network inhibition [7] 0.06%

C=C(Br)Cn1c(CC(C)C)nc2ccccc21
inactive: growth inhibition [1] 13.3% | growth inhibition [2] -14.3% | viability increase [3] -4.96% | viability [4] 85.1% | viability [5] 83.7% | inhibition [6] 0.265% | RAM network inhibition [7] 4.37%

COCCCNC(=O)CN1C(=O)CSc2ncccc21
inactive: growth inhibition [1] -3.21% | growth inhibition [2] 3.79% | viability increase [3] 0.91% | viability [4] 105% | viability [5] 101% | inhibition [6] 2.06% | RAM network inhibition [7] 2.8%

CCOC(=O)NCc1ccc2[nH]c(C)cc2c1
inactive: growth inhibition [1] -16.1% | growth inhibition [2] -9.38% | viability increase [3] -1.52% | viability [4] 94.5% | viability [5] 97.1% | inhibition [6] -0.465% | RAM network inhibition [7] 4.71%

COc1ccc(OC)c(CCNC(=O)CN2C(=O)CC(C)(C)S(=O)(=O)c3ccccc32)c1
inactive: growth inhibition [1] -4.35% | growth inhibition [2] -14.1% | viability increase [3] -2.6% | viability [4] 101% | viability [5] 92.3% | inhibition [6] -0.045% | RAM network inhibition [7] 2.76%

CNC(=O)CN1C(=O)CSc2nc(C)cc(C)c21
inactive: growth inhibition [1] -8.87% | growth inhibition [2] -6.29% | viability increase [3] 0.88% | viability [4] 99.9% | viability [5] 97.8% | inhibition [6] 1.83% | RAM network inhibition [7] 1.73%

CCc1ccc(NC(=O)c2cnc3n(c2=O)CCS3)cc1
inactive: growth inhibition [1] -1.06% | growth inhibition [2] 0.895% | viability increase [3] -2.9% | viability [4] 95.2% | viability [5] 85.9% | inhibition [6] 2.82% | RAM network inhibition [7] 0.15%

COc1cc(NC(=O)CN2CC(c3ccccc3)CC2=O)cc(OC)c1 (stereo unspecified)
inactive: growth inhibition [1] -20.8% | growth inhibition [2] -10.4% | viability increase [3] 0.18% | viability [4] 100% | viability [5] 99.4% | inhibition [6] 1.27% | RAM network inhibition [7] 1.83%

CCOCN(C(=O)Cn1c(CO)nc2ccccc21)c1c(C)cccc1CC
inactive: growth inhibition [1] -10.7% | growth inhibition [2] 0.69% | viability increase [3] -3.12% | viability [4] 89.4% | viability [5] 94.4% | inhibition [6] 2.68% | RAM network inhibition [7] 7.56%

O=S(=O)(c1ccc(Cl)c(Cl)c1)N1CCc2nc3ccccc3n2CC1
inactive: growth inhibition [1] -5.17% | growth inhibition [2] 4.47% | viability increase [3] -1.28% | viability [4] 98.9% | viability [5] 102% | inhibition [6] 1.75% | RAM network inhibition [7] 6.73%

COc1cccc(-c2nc(CS(=O)CC(=O)NC3CCCC3)c(C)o2)c1 (stereo unspecified)
inactive: growth inhibition [1] -7.39% | growth inhibition [2] 1.47% | viability increase [3] -2.4% | viability [4] 90.3% | viability [5] 95.6% | inhibition [6] 1.09% | RAM network inhibition [7] 1.25%

From PubChem BioAssay
